# Data taken from ChEMBL document CHEMBL4219223, “Rational design of pyridyl derivatives of vanillin for the treatment of sickle cell disease” (2018).
# Key:
# Erythrocyte [1] = experiment: Antisickling activity in human homozygous sickle red blood cells at 2 mM incubated for 2 hrs under hypoxic condition relative to control; format: functional
# Summary of the method: (§1)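 Sickle (SS) red cell suspensions at 20% hematocrit, with or without compound (0.5, 1.0, 2.0 mM; DMSO <2% final, also in controls), held in air at 37°C for 1 h, then under 4% O2/96% N2 at 37°C for 2 h. Aliquots fixed in 2% glutaraldehyde without air exposure; sickling scored on bright-field images at 40x. Mean ± SD, three biological replicates.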
# Erythrocyte [2] = experiment: Antisickling activity in human homozygous sickle red blood cells at 1 mM incubated for 2 hrs under hypoxic condition relative to control; format: functional; summary of the method: as §1
# [3] = biological target: T1, Hemoglobin HbA (Homo sapiens) (UniProt P69905+P68871); experiment: (§2) Induction of R-state stabilization of Hb in human homozygous sickle red blood cells assessed as change in oxygen pressure at which hemolysates are 50% saturated with oxygen at 2 mM incubated under air for 1 hr followed by 2 hrs incubation under hypoxic condition by oxygen equilibrium curve analysis relative to control
# Summary of the method: (§3)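 SS cells (20% hematocrit) given 0.5–2.0 mM compound, 1 h in air at 37°C, then 2 h hypoxia (4% O2) at 37°C. Cells washed in PBS and lysed hypotonically. About 100 μL clarified lysate placed in 4 ml 0.1 M potassium phosphate, pH 7.0, and read on a Hemox analyzer. ΔP50 = (P50 untreated − P50 treated)/P50 untreated × 100, relative to DMSO controls. Three biological replicates.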
# [4] = biological target: T1, Hemoglobin HbA (Homo sapiens); experiment: Inhibition of sickle hemoglobin polymerization in human homozygous sickle red blood cells assessed as formation of high oxygen affinity schiff-base adducts at 1 mM incubated under air for 1 hr followed by 2 hrs incubation under hypoxic condition by HPLC method relative to control; parameters: scale not given: the % may be the effect or the level left
# Summary of the method: (§4)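 Lysates from SS cells (20% hematocrit) exposed to 0.5, 1.0 or 2.0 mM compound, 1 h air then 2 h 4% O2 at 37°C. Cells washed in PBS and lysed hypotonically. Hb S adduct percentage taken from weak cation-exchange HPLC elution patterns (Poly CAT A column). Mean ± SD of three biological replicates.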
# [5] = biological target: T1, Hemoglobin HbA (Homo sapiens); experiment: Inhibition of sickle hemoglobin polymerization in human homozygous sickle red blood cells assessed as formation of high oxygen affinity schiff-base adducts at 2 mM incubated under air for 1 hr followed by 2 hrs incubation under hypoxic condition by HPLC method relative to control; parameters: scale not given: the % may be the effect or the level left; summary of the method: as §4
# [6] = biological target: T1, Hemoglobin HbA (Homo sapiens); experiment: as §2, with “at 0.5” for “at 2”; summary of the method: as §3
# [7] = biological target: T1, Hemoglobin HbA (Homo sapiens); experiment: as §2, with “at 1” for “at 2”; summary of the method: as §3
# Erythrocyte [8] = experiment: Antisickling activity in human homozygous sickle red blood cells at 0.5 mM incubated for 2 hrs under hypoxic condition relative to control; format: functional; summary of the method: as §1
# [9] = biological target: T1, Hemoglobin HbA (Homo sapiens); experiment: Inhibition of sickle hemoglobin polymerization in human cell free hemoglobin matrix assessed as formation of high oxygen affinity schiff-base adducts incubated for 60 to 90 mins by HPLC method relative to control; format: protein-complex assay; parameters: scale not given: the % may be the effect or the level left
# [10] = biological target: T1, Hemoglobin HbA (Homo sapiens); experiment: Inhibition of sickle hemoglobin polymerization in human whole blood assessed as formation of high oxygen affinity schiff-base adducts by HPLC method; format: protein-complex assay; conditions: TDE = time-dependent effect
# Summary of the method: (§5)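 Normal donor whole blood (30% hematocrit) or purified Hb (1.56 mM) incubated with compound (0.5, 1.0, 2.0 mM) at 37°C with shaking at 140 rpm for up to 24 h. Samples taken at 0.5, 1, 2, 4, 8, 12 and 24 h and quenched with cyanoborohydride/borohydride to fix Schiff-base adducts. Adducts quantified by cation-exchange HPLC. Peak read from the %modification-vs-time curve; AUC(0–24) by linear trapezoidal rule.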
# [11] = biological target: T1, Hemoglobin HbA (Homo sapiens); experiment: Inhibition of sickle hemoglobin polymerization in human whole blood assessed as formation of high oxygen affinity schiff-base adducts at 2 mM after 2 hrs by HPLC method relative to control; format: protein-complex assay; parameters: scale not given: the % may be the effect or the level left; summary of the method: as §5
# [12] = biological target: T1, Hemoglobin HbA (Homo sapiens); experiment: Inhibition of sickle hemoglobin polymerization in human whole blood assessed as formation of high oxygen affinity schiff-base adducts at 2 mM measured up to 24 hrs by HPLC method relative to control; format: protein-complex assay; parameters: scale not given: the % may be the effect or the level left; summary of the method: as §5
# [13] = biological target: T1, Hemoglobin HbA (Homo sapiens); experiment: Inhibition of sickle hemoglobin polymerization in human whole blood assessed as formation of high oxygen affinity schiff-base adducts at 2 mM measured at 2 hrs by HPLC method relative to control; format: protein-complex assay; parameters: scale not given: the % may be the effect or the level left; summary of the method: as §5
# [14] = biological target: T1, Hemoglobin HbA (Homo sapiens); experiment: Inhibition of sickle hemoglobin polymerization in human whole blood assessed as formation of high oxygen affinity schiff-base adducts at 2 mM measured after 24 hrs by HPLC method relative to control; format: protein-complex assay; parameters: scale not given: the % may be the effect or the level left; summary of the method: as §5
# Erythrocyte [15] = experiment: Antisickling activity in human homozygous sickle red blood cells incubated for 2 hrs under hypoxic condition; format: functional, cell-based; summary of the method: as §1
# [16] = biological target: T1, Hemoglobin HbA (Homo sapiens); experiment: Inhibition of sickle hemoglobin polymerization in human homozygous sickle red blood cells assessed as formation of high oxygen affinity schiff-base adducts incubated under air for 1 hr followed by 2 hrs incubation under hypoxic condition by HPLC method; summary of the method: as §4
# [17] = biological target: T1, Hemoglobin HbA (Homo sapiens); experiment: Induction of R-state stabilization of Hb in human homozygous sickle red blood cells assessed as change in oxygen pressure at which hemolysates are 50% saturated with oxygen incubated under air for 1 hr followed by 2 hrs incubation under hypoxic condition by oxygen equilibrium curve analysis; summary of the method: as §3
# [18] = biological target: T1, Hemoglobin HbA (Homo sapiens); experiment: Inhibition of sickle hemoglobin polymerization in human homozygous sickle red blood cells assessed as formation of high oxygen affinity schiff-base adducts at 0.5 mM incubated under air for 1 hr followed by 2 hrs incubation under hypoxic condition by HPLC method relative to control; parameters: scale not given: the % may be the effect or the level left; summary of the method: as §4
# [19] = biological target: T1, Hemoglobin HbA (Homo sapiens); experiment: Inhibition of sickle hemoglobin polymerization in human cell free hemoglobin matrix assessed as formation of high oxygen affinity schiff-base adducts incubated for 90 mins by HPLC method relative to control; format: protein-complex assay; parameters: scale not given: the % may be the effect or the level left
# [20] = biological target: T1, Hemoglobin HbA (Homo sapiens); experiment: Inhibition of sickle hemoglobin polymerization in human whole blood assessed as formation of high oxygen affinity schiff-base adducts at 2 mM measured at 12 hrs by HPLC method relative to control; format: protein-complex assay; parameters: scale not given: the % may be the effect or the level left; summary of the method: as §5
# T1 sequence (P68871 2-147 partner limits assumed): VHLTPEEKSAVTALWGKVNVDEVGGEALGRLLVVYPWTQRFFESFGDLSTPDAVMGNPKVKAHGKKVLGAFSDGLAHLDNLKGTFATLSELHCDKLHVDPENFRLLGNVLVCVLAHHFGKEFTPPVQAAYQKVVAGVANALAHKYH
# T1 sequence (P69905 2-142 limits assumed): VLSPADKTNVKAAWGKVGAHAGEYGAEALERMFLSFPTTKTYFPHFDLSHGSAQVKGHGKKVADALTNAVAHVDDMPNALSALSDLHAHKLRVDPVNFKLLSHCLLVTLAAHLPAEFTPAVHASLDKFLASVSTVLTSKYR
Activity [4],Activity [5],Activity [9],Activity [10],Activity [11],Activity [12],Activity [13],Activity [14],Activity [16],Activity [18],Activity [19],Activity [20],SMILES,inhibition at 2000 µM (Erythrocyte [1]),inhibition at 1000 µM (Erythrocyte [2]),Activity [3],Activity [6],Activity [7],inhibition at 500 µM (Erythrocyte [8]),Activity (Erythrocyte [15]),Activity [17]
79%,100%,100%,Tde,50%,25%,50%,25%,Dose-dependent effect,,,,COc1ccc(OCc2cccnc2)c(C=O)c1,90.5%,59.5%,75.8%,24.8%,49.2%,14.9%,Dose-dependent effect,Dose-dependent effect
24.8%,51.6%,,Tde,,60%,,,Dose-dependent effect,12%,50%,,COc1ccc(C=O)c(OCc2ccccn2)c1,51.3%,13.5%,34.2%,8.1%,20.9%,7.6%,Dose-dependent effect,Dose-dependent effect
58.7%,82.5%,100%,Tde,45%,15%,50%,15%,Dose-dependent effect,32.8%,,,COc1ccc(OCc2ccncc2)c(C=O)c1,85.9%,60.4%,55.6%,7.9%,31.5%,21.7%,Dose-dependent effect,Dose-dependent effect
5.6%,12%,,Tde,,,,,Dose-dependent effect,3.3%,,,COc1cc(C=O)ccc1O [VANILLIN],7.3%,7.3%,21%,1.2%,10.6%,4.2%,Dose-dependent effect,Dose-dependent effect
55.3%,79.5%,100%,Tde,,,,45%,Dose-dependent effect,26.3%,,50%,COc1ccc(OCc2ccccn2)c(C=O)c1,90.3%,64.8%,61.4%,22%,38.1%,24.3%,Dose-dependent effect,Dose-dependent effect
